Active and inactive are the calls of the source. The rule behind the calls is not given here.
Tests used:
[1] = system: Trypanosoma brucei brucei; test: Antitrypanosomal activity against Trypanosoma brucei brucei AnTaT 1.1 infected in Balb/cJ mouse assessed as reduction in parasitemia at 40 mg/kg, ip for single dose and measured after 7 to 17 days; format: functional, organism-based; conditions: time 7-17 day
Outline: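 Female BalB/cJ mice, 6-8 weeks, ~20 g, infected ip with 10^4 bloodstream T. b. brucei AnTaT 1.1. From day 4 post-infection, groups of 6 dosed ip in 300 µL PBS: daily for 7 days at 2.09 or 8.36 mg/Kg, or one 40 mg/Kg dose; vehicle DMSO 3.3 mg/Kg/day for 7 days. Parasitemia from submandibular blood counted by light microscopy in a Neubauer chamber. Detection limit ≥2.5×10^4 parasites/mL. Kruskal-Wallis test versus vehicle.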

[2] = system: Trypanosoma brucei brucei; test: Induction of cell cycle arrest in bloodstream form Trypanosoma brucei brucei 427 assessed as accumulation at G0/G1 phase at 41 nM after 24 hrs by propidium iodide staining based flow cytometric analysis (reference value: 49%); format: functional
DNA [3] = test: Competitive binding affinity to Escherichia coli XL-1 pUC18 K-DNA at 20 uM after 30 to 120 mins by DAPI staining based spectrofluorimetric method relative to control; format: nucleic-acid assay; conditions: time 30-120 min
Outline: (§1)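 pUC18 or pUC18 carrying a T. brucei minicircle, 5 nM in PBS pH 7.4, incubated 30 or 120 min with 20 µM compound or DMSO 1% v/v. DAPI then added to 500 nM final and emission recorded by spectrofluorimetry (ex 358 nm, em 368–600 nm). Fluorescence normalized to the DNA+DMSO+DAPI control set at 100%. Mean ± S.D., n=3.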

[4] = system: Trypanosoma brucei brucei; test: Antitrypanosomal activity against bloodstream form Trypanosoma brucei brucei 427 […] assessed as cell viability after 24 hrs by propidium iodide staining based flow cytometric analysis; format: functional, organism-based; conditions: Trypanosoma brucei, 427, 24 h
Outline: (§2)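 Bloodstream T. b. brucei 427 expressing hGrx1-roGFP2 (line 449_Grx-roGFP2), grown in HMI-9 with 10% FBS, 37 °C, 5% CO2. Biosensor induced with oxytetracycline (1 µg/mL final). Exponential-phase cells seeded at 5×10^5/mL and exposed 24 h to a single 5 µM screen, or to 0.0001–120 µM for EC50. DMSO ≤1% v/v. Viability read by PI exclusion on flow cytometry, expressed relative to DMSO control. EC50 from nonlinear fit; ≥3 replicates, S.D.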

DNA [5] = test: Competitive binding affinity to Escherichia coli XL-1 pUC18 plasmid DNA at 20 uM after 30 to 120 mins by DAPI staining based spectrofluorimetric method relative to control; format: nucleic-acid assay; conditions: time 30-120 min; outline: as §1
[6] = system: Trypanosoma brucei brucei; test: Induction of cell cycle arrest in bloodstream form Trypanosoma brucei brucei 427 assessed as accumulation at G2/M phase at 41 nM after 24 hrs by propidium iodide staining based flow cytometric analysis (reference value: 20%); format: functional
[7] = system: Trypanosoma brucei brucei; test: Induction of cell cycle arrest in bloodstream form Trypanosoma brucei brucei 427 assessed as accumulation at 0K+1N cells at 41 nM after 24 hrs by DAPI. staining based epifluorescence microscopic analysis relative to control; format: functional
Outline: (§3)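 Parasites at 5×10^5/mL treated 24 h with DMSO 1%, DAC 41 nM, or compound at 12 or 7 nM. Cells fixed in 4% paraformaldehyde for 18 min at room temperature and smeared on slides. Mounted in DAPI medium and scored by epifluorescence microscopy (60X/100X) for kinetoplast/nucleus configuration. At least 50 cells per sample.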

[8] = system: Trypanosoma brucei brucei; test: Induction of cell cycle arrest in bloodstream form Trypanosoma brucei brucei 427 assessed as accumulation at 1K+1N cells at 41 nM after 24 hrs by DAPI. staining based epifluorescence microscopic analysis (reference value: 80%); format: functional; outline: as §3
J774 [9] = test: Cytotoxicity against mouse J774 cells assessed as reduction in cell viability >120 uM after 24 hrs by WST-1 assay; format: cell-based; conditions: j774, 24 h
Outline: (§4)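 J774 murine macrophages in DMEM with 10% FBS, 37 °C, 5% CO2. Exposed 24 h to a 6-point compound series, in triplicate, up to 120 µM with DMSO 1% v/v. Viability read with WST-1 reagent relative to DMSO control and EC50 taken from nonlinear fit. The selectivity index is the macrophage EC50 divided by the trypanosome EC50.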

[10] = system: Trypanosoma brucei brucei; test: Antitrypanosomal activity against bloodstream form Trypanosoma brucei brucei 427 […] assessed as cell viability at 5 uM after 24 hrs by propidium iodide staining based flow cytometric analysis relative to control; format: functional; outline: as §2
[11] = Selectivity index, ratio of EC50 for cytotoxicity against mouse J774 cells to EC50 for antitrypanosomal activity against bloodstream form Trypanosoma brucei brucei 427; format: toxicity, cell-based; conditions: read-out: Ratio EC50; outline: as §4
J774 [12] = test: Cytotoxicity against mouse J774 cells assessed as reduction in cell viability at 120 uM after 24 hrs by WST-1 assay; format: cell-based; conditions: j774, 24 h; outline: as §4
DNA [13] = test: Competitive binding affinity to Escherichia coli XL-1 pUC18 plasmid DNA at 20 uM after 30 mins by DAPI staining based spectrofluorimetric method relative to control; format: nucleic-acid assay; outline: as §1
DNA [14] = test: Competitive binding affinity to Escherichia coli XL-1 pUC18 plasmid DNA at 20 uM after 120 mins by DAPI staining based spectrofluorimetric method relative to control; format: nucleic-acid assay; outline: as §1
[15] = system: Trypanosoma brucei brucei; test: Induction of cell cycle arrest in bloodstream form Trypanosoma brucei brucei 427 assessed as accumulation at 1K+1N cells at 12 nM after 24 hrs by DAPI. staining based epifluorescence microscopic analysis (reference value: 80%); format: functional; outline: as §3
DNA [16] = test: Competitive binding affinity to Escherichia coli XL-1 pUC18 K-DNA at 20 uM after 30 mins by DAPI staining based spectrofluorimetric method relative to control; format: nucleic-acid assay; outline: as §1
[17] = system: Trypanosoma brucei brucei; test: Induction of cell cycle arrest in bloodstream form Trypanosoma brucei brucei 427 assessed as accumulation at single kinetoplast and septum like or partitioned nucleus cells at 12 nM after 24 hrs by DAPI. staining based epifluorescence microscopic analysis relative to control; format: functional; outline: as §3
[18] = system: Trypanosoma brucei brucei; test: Induction of oxidative stress in bloodstream form Trypanosoma brucei brucei 427 up to 5 times EC50 concentration after 4 hrs by propidium iodide staining based flow cytometric analysis; format: functional
[19] = system: Trypanosoma brucei brucei; test: Induction of membrane permeability in bloodstream form Trypanosoma brucei brucei 427 assessed as change in integrity at EC50 concentration after 4 hrs by propidium iodide staining based flow cytometric analysis
J774 [20] = test: Cytotoxicity against mouse J774 cells assessed as reduction in cell viability after 24 hrs by WST-1 assay; format: cell-based; conditions: J774, 24 h; outline: as §4
DNA [21] = test: Competitive binding affinity to Escherichia coli XL-1 pUC18 K-DNA at 20 uM after 120 mins by DAPI staining based spectrofluorimetric method relative to control; format: nucleic-acid assay; outline: as §1
[22] = system: Trypanosoma brucei brucei; test: Induction of oxidative stress in bloodstream form Trypanosoma brucei brucei 427 at 250 uM after 20 min by propidium iodide staining based flow cytometric analysis

SMILES | EC50 [4] [nM] | Activity (J774 [9]) | Activity [10] [%] | selectivity ratio [11] | Activity (J774 [12]) | further results
CC(=O)NCC(=O)O.CC(=O)NCC(=O)O.N=C(N)c1ccc(/N=N/Nc2ccc(C(=N)N)cc2)cc1 [DIMINAZENE DIACETURATE] | 41 |  |  |  |  | Activity [1]: Active; Activity [2]: 7%; Activity (DNA [3]): 22%; Activity (DNA [5]): 22%; Activity [6]: 93%; Activity [7]: 39%; Activity [8]: 44%
Cn1cc(NC(=O)c2csc(NC(=O)OC(C)(C)C)n2)cc1C(=O)Nc1nc(C(=O)O)cs1 | 3320 | Nd(Insoluble) | 23.6 | > 35 | Non-Toxic | 
COC(=O)c1nc(NC(=O)c2cc(NC(=O)c3nc(NC(C)=O)sc3C(C)C)cn2C)sc1C(C)C | 827 | Nd(Insoluble) | 5.4 | > 145 | Non-Toxic | 
CC(C)c1sc(NC(=O)c2cc(NC(=O)c3nc(NC(=O)OC(C)(C)C)sc3C(C)C)cn2C)nc1C(=O)O |  | Nd(Insoluble) | 48.5 |  | Non-Toxic | 
COC(=O)c1nc(NC(=O)c2cc(NC(=O)c3nc(NC(=O)OC(C)(C)C)sc3C(C)C)cn2C)sc1C(C)C | 11.8 |  | 15.5 | > 10200 |  | Activity (DNA [13]): 15%; Activity (DNA [14]): inactive; Activity [15]: 48%; Activity (DNA [16]): 15%; Activity [17]: 38%; Activity [18]: inactive; Activity [19]: inactive; EC50 (J774 [20]): 39500 nM; Activity (DNA [21]): 30%
CC1=CC(=O)c2ccccc2C1=O |  |  |  |  |  | Activity [22]: Active
COC(=O)c1nc(NC(=O)c2cc([N+](=O)[O-])cn2C)sc1C(C)C |  |  | 105.6 |  |  | 
